Results reported in ChEMBL document CHEMBL1132327, “Improved in vivo stability of actinium-225 macrocyclic complexes” (J Med Chem, 1999).

Columns and labels:
Details in all cases: in vivo
Mus musculus [1] = species: Mus musculus; test: Biodistribution of [225Ac]-labeled compound in normal mice liver after 1 hr; format: ADME, organism-based
Mus musculus [2] = species: Mus musculus; test: Biodistribution of [225Ac]-labeled compound in normal mice bone after 1 hr; format: ADME, organism-based, Bone element
Mus musculus [3] = species: Mus musculus; test: Biodistribution of [225Ac]-labeled compound in normal mice spleen after 24 hr; format: ADME, organism-based
Mus musculus [4] = species: Mus musculus; test: Biodistribution of [225Ac]-labeled compound in normal mice kidney after 1 hr; format: ADME, organism-based
Mus musculus [5] = species: Mus musculus; test: Biodistribution of [225Ac]-labeled compound in normal mice heart after 24 hr; format: ADME, organism-based
Mus musculus [6] = species: Mus musculus; test: Biodistribution of [225Ac]-labeled compound in normal mice kidney after 24 hr; format: ADME, organism-based
Mus musculus [7] = species: Mus musculus; test: Biodistribution of [225Ac]-labeled compound in normal mice spleen after 4 hr; format: ADME, organism-based
Mus musculus [8] = species: Mus musculus; test: Biodistribution of [225Ac]-labeled compound in normal mice blood after 120 hr; format: ADME, organism-based
Mus musculus [9] = species: Mus musculus; test: Biodistribution of [225Ac]-labeled compound in normal mice liver after 24 hr; format: ADME, organism-based
Mus musculus [10] = species: Mus musculus; test: Biodistribution of [225Ac]-labeled compound in normal mice liver after 4 hr; format: ADME, organism-based
Mus musculus [11] = species: Mus musculus; test: Biodistribution of [225Ac]-labeled compound in normal mice blood after 1 hr; format: ADME, organism-based
Mus musculus [12] = species: Mus musculus; test: Biodistribution of [225Ac]-labeled compound in normal mice kidney after 4 hr; format: ADME, organism-based
Summary of the method: (§1)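 Normal female BALB/c mice received 2.5 µCi of 225Ac complex in 200 µL MES buffer (pH 6.2) by tail-vein injection. All complexes except Ac-acetate were Chelex-purified (0.1 M NH4OAc, pH 5.0) beforehand. Three to five animals were killed per time point. Tissues were weighed and counted for 225Ac 4 h later to allow nuclear equilibration, against external standards from the dose dilutions. Results are expressed as %ID/g.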

Mus musculus [13] = species: Mus musculus; test: (§2) Biodistribution of [225Ac]-labeled compound in normal mice kidney after 120 hr; format: ADME, organism-based; summary of the method: as §1
Mus musculus [14] = species: Mus musculus; test: Biodistribution of [225Ac]-labeled compound in normal mice liver after 120 hr; format: ADME, organism-based
Mus musculus [15] = species: Mus musculus; test: Biodistribution of [225Ac]-labeled compound in normal mice bone after 4 hr; format: ADME, organism-based, Bone element
Mus musculus [16] = species: Mus musculus; test: Biodistribution of [225Ac]-labeled compound in normal mice blood after 4 hr; format: ADME, organism-based
Mus musculus [17] = species: Mus musculus; test: Biodistribution of [225Ac]-labeled compound in normal mice heart after 4 hr; format: ADME, organism-based
Mus musculus [18] = species: Mus musculus; test: Biodistribution of [225Ac]-labeled compound in normal mice bone after 120 hr; format: ADME, organism-based, Bone element
Mus musculus [19] = species: Mus musculus; test: Biodistribution of [225Ac]-labeled compound in normal mice heart after 1 hr; format: ADME, organism-based
Mus musculus [20] = species: Mus musculus; test: Biodistribution of [225Ac]-labeled compound in normal mice spleen after 1 hr; format: ADME, organism-based
Mus musculus [21] = species: Mus musculus; test: Biodistribution of [225Ac]-labeled compound in normal mice blood after 24 hr; format: ADME, organism-based
Mus musculus [22] = species: Mus musculus; test: Biodistribution of [225Ac]-labeled compound in normal mice spleen after 120 hr; format: ADME, organism-based
Mus musculus [23] = species: Mus musculus; test: Biodistribution of [225Ac]-labeled compound in normal mice bone after 24 hr; format: ADME, organism-based, Bone element
Mus musculus [24] = species: Mus musculus; test: Biodistribution of [225Ac]-labeled compound in normal mice heart after 120 hr; format: ADME, organism-based
Mus musculus [25] = species: Mus musculus; test: as §2; format: ADME, organism-based; remark: listed apart in the source

Row | ID/g (Mus musculus [1]) [%] | ID/g (Mus musculus [2]) [%] | ID/g (Mus musculus [3]) [%] | ID/g (Mus musculus [4]) [%] | ID/g (Mus musculus [5]) [%] | ID/g (Mus musculus [6]) [%] | ID/g (Mus musculus [7]) [%] | ID/g (Mus musculus [8]) [%] | ID/g (Mus musculus [9]) [%] | ID/g (Mus musculus [10]) [%] | ID/g (Mus musculus [11]) [%] | ID/g (Mus musculus [12]) [%] | ID/g (Mus musculus [14]) [%] | ID/g (Mus musculus [15]) [%] | ID/g (Mus musculus [16]) [%] | ID/g (Mus musculus [17]) [%] | ID/g (Mus musculus [18]) [%] | ID/g (Mus musculus [19]) [%] | ID/g (Mus musculus [20]) [%] | ID/g (Mus musculus [21]) [%] | Structure (SMILES) | further results
1 | 8.85 | 4.34 | 0.63 | 4.55 | 0.43 | 1.71 | 0.4 | < 0.01 | 12.8 | 12.9 | 0.86 | 3.36 | 23.9 | 4.44 | < 0.01 | 1.51 | 4.18 | 1.99 | 0.71 | < 0.01 | O=C(O)CN(CC(=O)O)[C@H](Cc1ccc([N+](=O)[O-])cc1)CN(CC(=O)O)[C@@H]1CCCC[C@H]1N(CC(=O)O)CC(=O)O | ID/g (Mus musculus [13]): 1.51%; ID/g (Mus musculus [22]): 5.41%; ID/g (Mus musculus [23]): 4.65%; ID/g (Mus musculus [24]): 0.6%
2 | 12 | 1.75 | 0.8 | 5.6 | 0.68 | 1.64 | 0.59 | < 0.01 | 14.7 | 16.4 | 1.33 | 3.47 | 22.3 | 1.6 | < 0.01 | 2.34 | 1.6 | 2.65 | 0.83 | < 0.01 | O=C(O)CN1CCN(CC(=O)O)CCN(CC(=O)O)CCN(CC(=O)O)CCN(CC(=O)O)CC1 | ID/g (Mus musculus [13]): 1.28%; ID/g (Mus musculus [22]): 1.63%; ID/g (Mus musculus [23]): 1.51%; ID/g (Mus musculus [24]): 0.39%
3 | 0.17 | 0.06 | 0.03 | 0.72 | < 0.01 | 0.43 | 0.027 | < 0.01 | 0.19 | 0.23 | 0.03 | 0.71 | 0.26 | 0.025 | < 0.01 | 0.032 | 0.02 | 0.06 | 0.05 | < 0.01 | O=C(O)CN1CCN(CC(=O)O)CCN(CC(=O)O)CCN(CC(=O)O)CCN(CC(=O)O)CCN(CC(=O)O)CC1 | ID/g (Mus musculus [25]): 0.25%; ID/g (Mus musculus [22]): 0.03%; ID/g (Mus musculus [23]): < 0.01%; ID/g (Mus musculus [24]): 0.03%
4 | 1.15 | 1.54 | 0.03 | 1.23 | 0.04 | 0.48 | 0.04 | < 0.01 | 1.29 | 2.04 | 0.24 | 0.8 | 3.29 | 1.76 | < 0.01 | 0.12 | 2.87 | 0.16 | 0.06 | < 0.01 | O=C(O)CN1CCN(CC(=O)O)CCN(CC(=O)O)C(Cc2ccc([N+](=O)[O-])cc2)CN(CC(=O)O)CC1 (stereo unspecified) | ID/g (Mus musculus [25]): 0.27%; ID/g (Mus musculus [22]): 0.03%; ID/g (Mus musculus [23]): 0.98%; ID/g (Mus musculus [24]): 0.11%
